Tests used:
[1] = Observed log rate of methylthio adduct formation; assay type: ADME
Outline: (§1)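 Hamster liver 105000g cytosol AHAT was taken as the 35–50% ammonium sulfate fraction (2–3-fold purified). Incubation (1.0 mL, pH 6.8 sodium phosphate) held 0.8 μmol NAD⁺, 10 μmol N-acetyl-L-[¹⁴C-CH₃]methionine, 1 mg enzyme and 1 μmol hydroxamic acid, for 10 min at 37 °C in air. Ether wash and 90 °C/45 min heating were followed by benzene–alkane extraction and scintillation counting. Heat-denatured enzyme blanks were subtracted; N = 3.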

Hamster = test: Rate of methylthio adduct formation catalyzed by partially purified hamster hepatic enzyme per mg protein per 10 min; assay type: ADME; conditions: cricetinae, in vitro; outline: as §1

Log rate [1]	Rate (Hamster) [nmol/mg/10 min]	SMILES
	0	CCCCOc1ccc2c(c1)Cc1cc(N(O)C(C)=O)ccc1-2
1.79	61	CC(=O)c1ccc2c(c1)Cc1cc(N(O)C(C)=O)ccc1-2
1.18	15.2	CC(=O)N(O)c1ccc2c(c1)Cc1cc(F)ccc1-2
0.37	2.4	CC(=O)N(O)c1ccc2c(c1)Cc1cc(I)ccc1-2
1.02	10.5	CC(=O)N(O)c1ccc2c(c1)Cc1cc(Br)ccc1-2
0.09	1.2	COc1ccc2c(c1)Cc1cc(N(O)C(C)=O)ccc1-2
1.4	24.9	CC(=O)N(O)c1ccc2c(c1)Cc1cc(C#N)ccc1-2

SMILES	Log rate [1]	Rate (Hamster) [nmol/mg/10 min]
CC(=O)N(O)c1ccc2c(c1)Cc1ccccc1-2	0.87	7.5

Source: ChEMBL document CHEMBL1123135, “Substituent effects on the bioactivation of 2-(N-hydroxyacetamido)fluorenes by N-arylhydroxamic acid N,O-acyltransferase” (J Med Chem, 1985)
